# Only some compounds are listed: those with a hit (about 1.7% of all), similar ones and a draw of the others.
# IDE act: activators of human insulin-degrading enzyme in cells; P14735; HEK cells, FAbeta-B cleavage, fluorescence polarization; 0% vehicle, 100% cell-free pure enzyme wells; activation, % at 5.96 µM; 340,000 compounds, 0.073% hits; AID 493087;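 active means activation above the mean of all tested compounds plus 3 SD, set per screening campaign, cut at about 17% in these data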
# HNF4A DNA FP: change in binding of human HNF4 alpha to DNA; HNF4a-FITC DNA binding, fluorescence polarization, 1 h; activity change, % at 10 µM; 360,000 compounds, 0.3% hits; in the data active means activity change above about 30%, passing the limit was not always enough
# Target sequence (P41235 whole entry, looked up): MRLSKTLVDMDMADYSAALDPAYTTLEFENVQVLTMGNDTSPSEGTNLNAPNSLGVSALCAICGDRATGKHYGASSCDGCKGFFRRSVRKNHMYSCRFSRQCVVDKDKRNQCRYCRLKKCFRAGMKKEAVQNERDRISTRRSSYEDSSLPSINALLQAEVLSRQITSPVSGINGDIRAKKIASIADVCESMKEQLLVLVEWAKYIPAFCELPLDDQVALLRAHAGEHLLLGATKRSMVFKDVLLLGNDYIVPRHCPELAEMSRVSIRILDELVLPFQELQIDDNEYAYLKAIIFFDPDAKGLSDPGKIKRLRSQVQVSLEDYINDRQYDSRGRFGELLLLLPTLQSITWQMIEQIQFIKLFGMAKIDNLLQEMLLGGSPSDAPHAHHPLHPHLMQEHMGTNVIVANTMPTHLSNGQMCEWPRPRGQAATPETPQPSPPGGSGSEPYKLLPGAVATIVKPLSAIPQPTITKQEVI
# IDE cell inh: cellular human IDE inhibition; P14735; HEK cells, FAbetaB cleavage, fluorescence polarization; inhibition, % at 5.59 µM; 320,000 compounds, 0.41% hits; AID 434962;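 active means percent inhibition above the average of all tested compounds plus 3 SD, set per screening campaign, cut at about 16% in these data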;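 further: IDE supplied by intact live HEK cells; FP after avidin binding of uncleaved biotin substrate so inhibition keeps polarization high; 0% = DMSO wells and 100% = 60 µM reference IDE inhibitor Ii1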
# TbMetRS inhib: Trypanosoma brucei MetRS inhibition; purified T. brucei MetRS, ATP depletion, Kinase-Glo luminescence; inhibition, % at 11.9 µM; 360,000 compounds, 0.4% hits;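 active means inhibition above a per-plate cutoff of the control wells' mean inhibition plus 3 SD, cut at about 5.5% in these data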;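 further: 0% = DMSO wells median and 100% = median of wells with control inhibitor compound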
#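 assay system = parasite MetRS enzyme | timing = 15 min preincubation, 2 h reaction, all 25 °C | evaluation = percent inhibition relative to median high and low control wells | medium = HEPES buffer containing pyrophosphatase, BSA, spermine, DTT | compound = single dose, 11.9 µM final nominal, 0.9% final DMSO | detection = Kinase-Glo luminescence, ATP depletion format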
# CSN inh: inhibitors of human CSN-mediated cullin deneddylation. Q92905. AID 651999. 360,000 compounds, 0.38% hits. Purified CSN, SCF-Nedd8-OG deneddylation, fluorescence polarization. inhibition, % at 12.5 µM;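 active means pattern-corrected inhibition above about 35%, with an unprinted fluorescence ratio check between 0.5 and 1.5, limit read from the data, passing the limit was not always enough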;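 further: 0% = enzyme with substrate and 100% = substrate without enzyme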
#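 Material: human Csn5 produced in HEK293T cells; Input: enzyme 0.24 nM; Reagent: SCFSkp2-Nedd8OG substrate at 10 nM final; Dosing: 12.5 µM compound; Incubation: 90 min reaction at room temperature; Detection: fluorescence polarization of the substrate; Evaluation: % inhibition of substrate cleavage by Csn5; Control set: substrate-only high control, full reaction low control.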
# TPT1 inhibitor: blocks Candida albicans tRNA 2'-phosphotransferase; recombinant caTPT1, FP RNA substrate dephosphorylation; inhibition, % at 5 µM; 300,000 compounds, 0.81% hits; AID 1962;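 active means inhibition above the mean of all tested compounds plus 3 SD, set per screening campaign, cut at about 24% in these data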;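 further: plate controls were DMSO alone for no effect and ferristatin control at 100 nM for full effect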
# Tb MetRS conf: confirmation of Trypanosoma brucei MetRS inhibitors; shares compounds with TbMetRS inhib; 1,400 compounds, 93% hits; AID 624412; T. brucei MetRS enzyme, luminescence (ATP depletion); inhibition, % at 11.9 µM; in the data active means inhibition above about 7%
# Jurkat tox: kills Jurkat cells in T. brucei MetRS counterscreen. Jurkat cells viability, ATP luminescence. inhibition, % at 8.3 µM. 1,400 compounds, 12% hits. AID 624413. shares compounds with TbMetRS inhib; in the data active means inhibition above about 15%;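 further: 0% = vehicle and 100% = reference inhibitor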
# TbMetRS FP orth: orthogonal test for Trypanosoma brucei MetRS inhibitors; purified T. brucei MetRS, fluorescence polarization; shares compounds with TbMetRS inhib; 1,400 compounds, 44% hits; inhibition, % at 11.9 µM; in the data active means inhibition above about 17%;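 further: 0% = vehicle wells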
# Starred values were filed as active, the others as inactive; · = no result shown.
SMILES,IDE act,HNF4A DNA FP,IDE cell inh,TbMetRS inhib,CSN inh,TPT1 inhibitor,Tb MetRS conf,Jurkat tox,TbMetRS FP orth
CC(C)CC1NC(=O)N(CCCCN2C(=O)c3ccccc3C2=O)C1=O (stereo not given),4,-2,2,8.8*,1,0,2,2,-3
O=C(NCc1cc(Cl)cc(Cl)c1)c1ccc2sc([C@H]3C[C@H](O)[C@@H](CO)O3)nc2c1,·,-6,·,27*,-1,·,69*,7,39*
O=C(C(=O)N1CC=C(c2ccccc2)CC1)c1c[nH]c2ccccc12,-9,0,-7,7.4*,-7,-2,17*,-1,10
S=c1[nH]nc(C2CCCCC2)n1/N=C/c1ccc(Br)cc1,-9,-3,5,0,-7,-1,·,·,·
NC(=O)Cn1ccc(O)c(Cc2ccc(Cl)cc2Cl)c1=O,1,4,3,25*,2,-3,37*,-7,20*
OCC1(Cc2ccccc2Cl)CCN(C/C=C/c2ccccc2)CC1,9,0,-7,7.2*,0,1,19*,5,4
COc1ccc(C(=O)NCCC2=CCCCC2)cc1[N+](=O)[O-],-2,-2,0,0,-4,-1,·,·,·
Cn1cnnc1SCC(=O)c1cc2ccccc2o1,-2,5,-2,0,4,4,·,·,·
O=C(COc1ccccc1Cl)NNC(=O)c1ccc(-n2cncn2)c([N+](=O)[O-])c1,4,-3,7,13*,0,·,43*,-4,21*
CC(NC(=O)COC(=O)COc1cccc2c1OC(C)(C)C2)c1ccccc1 (stereo not given),3,1,-4,0,-3,0,·,·,·
CCOC(=O)N1CCN(C(=O)CCCn2c(=O)[nH]c3ccccc3c2=O)CC1,0,-3,0,0,-2,-3,·,·,·
O=c1[nH]c2cc3ccccc3cc2nc1-c1nnnn1Cc1ccccc1,·,-2,·,22*,-1,·,38*,9,18*
O=C1NC(=O)/C(=C\c2ccsc2)N1,8,-6,1,0,2,3,·,·,·
COc1ccc(OCc2cc(C(=O)O)c(C)o2)cc1,·,·,-1,·,·,3,·,·,·
O=C(NCc1nc2ccccc2[nH]1)C1=C[C@H](c2ccc3c(c2)OCO3)C[C@H](OCc2ccc(CO)cc2)O1,2,1,1,54*,1,0,90*,-5,60*
Oc1ccc(Cl)cc1CNc1cnc2ccccc2c1,-8,2,1,13*,0,0,14*,30*,10
CCCCN1C[C@H](c2ccc(OC)cc2)[C@@H](CC(=O)Nc2ccc(OC)cc2)C1=O,·,3,·,-1,-3,·,·,·,·
CC(=O)N/C(=C\c1ccccc1)C(=O)OCC(=O)NC(=O)c1ccccc1,4,-1,-1,0,0,0,·,·,·
O=C(NCc1cc(Cl)cc(Cl)c1)c1csc(COCCO)n1,·,2,·,43*,-1,·,66*,6,44*
O=S(=O)(c1ccc(N2CCOCC2)c(Cl)c1)N1CCOCC1,2,1,8,1,1,-6,·,·,·
Fc1cccc(CSc2nc3ncc(Cl)cc3[nH]2)c1,·,2,4,6.4*,8,-2,7.3*,5,0
COc1ccc(-c2sc(Nc3ccccc3)n[n+]2-c2ccc(F)cc2)cc1Br,7,2,-4,0,3,-2,·,·,·
O=S(=O)(NCc1ccc(Cl)cc1Cl)c1ccc(N2CCOCC2)nc1,10,0,1,6.9*,-2,1,14*,-3,3
O=C(c1ccc(-c2ccc([N+](=O)[O-])cc2)o1)N1CCCCCCC1,-7,3,-4,-1,-1,·,·,·,·
COC(=O)C1=C(N)Oc2cc(C)n(CCCn3ccnc3)c(=O)c2C1c1cccc(Cl)c1 (stereo not given),4,3,-1,19*,-5,0,3,1,4
SMILES,IDE act,HNF4A DNA FP,IDE cell inh,TbMetRS inhib,CSN inh,TPT1 inhibitor,Tb MetRS conf,Jurkat tox,TbMetRS FP orth
OCCNc1nc(Nc2cccc(O)c2)nc2ccccc12,-3,4,-1,18*,1,0,44*,2,14
COCCNC(=O)CN(Cc1ccc(F)cc1)C(=O)CCC(=O)Nc1nccs1,-3,-2,1,0,4,0,·,·,·
CCCOc1ccc(N2C(=O)CC(SCCc3nc4ccccc4[nH]3)C2=O)cc1 (stereo not given),-3,-3,5,2,-9,-3,·,·,·
COC(=O)C1=C(N)Oc2cc(C)n(Cc3cccnc3)c(=O)c2C1c1cc(OC)ccc1OC (stereo not given),-5,2,2,40*,-2,2,6.1*,2,4
O=c1[nH]c2ccc(Cl)cc2c(=O)n1Cc1ccco1,0,-3,2,9.4*,2,4,28*,-3,13
Fc1ccccc1COc1ccc(Br)cc1CNCC1CCCO1 (stereo not given),3,1,8,-1,-6,-2,·,·,·
COc1ccc(OC)c(C(=O)N2CCC(n3nccc3NC(=O)CC(C)C)CC2)c1,6,5,-7,0,-3,0,·,·,·
Cc1sc2nc(COC(=O)c3ccc(O)cc3)[nH]c(=O)c2c1C,2,4,-1,0,5,4,·,·,·
O=C(O)c1ccc(-n2c(O)c(C=C3N=c4ccccc4=N3)sc2=S)cc1,-2,6,-5,7.8*,7,13,33*,-5,11
COCCN(C(=O)c1csnn1)C(C(=O)NC1CCCCC1)c1ccc(Cl)cc1 (stereo not given),-5,4,3,9.2*,4,-2,2,-2,-2
